# Reference: PMC7547215 (Proceedings of the National Academy of Sciences of the …, 2020)
# Like-named read-outs stand apart in the source and are kept apart here.
# Key:
# porcine RNase L [1] = target: T1, porcine RNase L (Sus scrofa, UniProt A5H025); test: Fluorescence-based RNase L endoribonuclease cleavage assay; type: biochemical
# T1 sequence (A5H025 1-743): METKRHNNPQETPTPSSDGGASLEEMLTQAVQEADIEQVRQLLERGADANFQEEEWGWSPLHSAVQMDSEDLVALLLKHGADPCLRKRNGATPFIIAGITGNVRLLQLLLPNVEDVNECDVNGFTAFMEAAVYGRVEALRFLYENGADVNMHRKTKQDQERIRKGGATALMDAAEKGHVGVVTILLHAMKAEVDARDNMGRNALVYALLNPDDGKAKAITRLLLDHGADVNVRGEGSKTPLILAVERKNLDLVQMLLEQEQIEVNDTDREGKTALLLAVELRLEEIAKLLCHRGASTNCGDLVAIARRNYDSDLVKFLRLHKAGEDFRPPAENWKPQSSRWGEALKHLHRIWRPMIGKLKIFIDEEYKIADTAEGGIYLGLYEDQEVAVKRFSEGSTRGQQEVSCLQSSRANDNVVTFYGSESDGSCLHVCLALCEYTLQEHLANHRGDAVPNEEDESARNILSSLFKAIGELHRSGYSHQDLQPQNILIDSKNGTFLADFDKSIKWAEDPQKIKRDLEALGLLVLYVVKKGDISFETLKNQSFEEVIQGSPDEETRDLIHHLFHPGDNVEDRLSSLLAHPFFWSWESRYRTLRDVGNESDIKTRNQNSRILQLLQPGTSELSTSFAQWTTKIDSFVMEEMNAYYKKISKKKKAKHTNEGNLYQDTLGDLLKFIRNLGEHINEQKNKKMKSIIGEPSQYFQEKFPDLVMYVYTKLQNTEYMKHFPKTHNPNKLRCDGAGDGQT
# murine IRE1 = murine IRE1 (Mus musculus, UniProt Q9EQY0); test: Fluorescence-based IRE1 endoribonuclease cleavage assay; type: biochemical
# murine IRE1, sequence (Q9EQY0 21-977): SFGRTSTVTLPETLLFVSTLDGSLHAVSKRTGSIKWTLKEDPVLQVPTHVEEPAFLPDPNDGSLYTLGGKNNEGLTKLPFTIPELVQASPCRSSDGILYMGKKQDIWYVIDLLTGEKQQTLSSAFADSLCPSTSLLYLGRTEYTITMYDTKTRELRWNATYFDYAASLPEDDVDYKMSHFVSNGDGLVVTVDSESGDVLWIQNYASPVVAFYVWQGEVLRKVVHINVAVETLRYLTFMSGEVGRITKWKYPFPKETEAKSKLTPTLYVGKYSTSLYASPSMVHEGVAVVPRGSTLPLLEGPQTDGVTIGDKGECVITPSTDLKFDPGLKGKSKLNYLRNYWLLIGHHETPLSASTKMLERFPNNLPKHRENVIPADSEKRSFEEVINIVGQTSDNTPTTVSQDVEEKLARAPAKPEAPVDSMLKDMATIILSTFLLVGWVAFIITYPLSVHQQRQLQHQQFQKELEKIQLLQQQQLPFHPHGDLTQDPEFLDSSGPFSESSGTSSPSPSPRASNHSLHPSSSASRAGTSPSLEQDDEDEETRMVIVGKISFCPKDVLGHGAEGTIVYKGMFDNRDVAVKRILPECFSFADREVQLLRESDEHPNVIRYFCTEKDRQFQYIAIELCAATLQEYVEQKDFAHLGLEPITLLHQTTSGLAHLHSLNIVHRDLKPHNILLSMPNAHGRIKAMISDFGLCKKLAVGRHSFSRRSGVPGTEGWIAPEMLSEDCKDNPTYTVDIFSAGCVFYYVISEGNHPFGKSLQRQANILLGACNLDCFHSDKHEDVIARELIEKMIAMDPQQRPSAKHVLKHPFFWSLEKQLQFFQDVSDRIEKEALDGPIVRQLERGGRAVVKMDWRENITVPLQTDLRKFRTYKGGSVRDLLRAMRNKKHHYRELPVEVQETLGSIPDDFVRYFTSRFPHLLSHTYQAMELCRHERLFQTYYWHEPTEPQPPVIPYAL
# porcine RNase L H680N = test: Differential scanning fluorimetry; type: binding
# Human CK2a = Human CK2a (Homo sapiens, UniProt P68400); test: In vitro inhibition of CK2α kinase activity; type: biochemical
# Human CK2a, sequence (P68400 whole entry): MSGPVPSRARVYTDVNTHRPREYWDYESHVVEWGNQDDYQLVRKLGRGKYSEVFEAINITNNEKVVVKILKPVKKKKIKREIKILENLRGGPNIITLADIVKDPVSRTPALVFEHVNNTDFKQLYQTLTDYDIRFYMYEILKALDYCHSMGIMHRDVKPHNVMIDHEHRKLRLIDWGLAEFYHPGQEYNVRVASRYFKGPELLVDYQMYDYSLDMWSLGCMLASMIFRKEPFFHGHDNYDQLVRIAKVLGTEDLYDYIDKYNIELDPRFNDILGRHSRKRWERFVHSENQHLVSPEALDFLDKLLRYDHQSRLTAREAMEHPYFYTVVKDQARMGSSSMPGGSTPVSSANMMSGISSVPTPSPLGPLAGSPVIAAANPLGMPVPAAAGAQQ
# [2] = target: T2, RNase L in human A549 cells (Homo sapiens, UniProt Q05823); test: rRNA cleavage after pIC transfection in A549 cells; type: cell-based
# T2 sequence (Q05823 1-741): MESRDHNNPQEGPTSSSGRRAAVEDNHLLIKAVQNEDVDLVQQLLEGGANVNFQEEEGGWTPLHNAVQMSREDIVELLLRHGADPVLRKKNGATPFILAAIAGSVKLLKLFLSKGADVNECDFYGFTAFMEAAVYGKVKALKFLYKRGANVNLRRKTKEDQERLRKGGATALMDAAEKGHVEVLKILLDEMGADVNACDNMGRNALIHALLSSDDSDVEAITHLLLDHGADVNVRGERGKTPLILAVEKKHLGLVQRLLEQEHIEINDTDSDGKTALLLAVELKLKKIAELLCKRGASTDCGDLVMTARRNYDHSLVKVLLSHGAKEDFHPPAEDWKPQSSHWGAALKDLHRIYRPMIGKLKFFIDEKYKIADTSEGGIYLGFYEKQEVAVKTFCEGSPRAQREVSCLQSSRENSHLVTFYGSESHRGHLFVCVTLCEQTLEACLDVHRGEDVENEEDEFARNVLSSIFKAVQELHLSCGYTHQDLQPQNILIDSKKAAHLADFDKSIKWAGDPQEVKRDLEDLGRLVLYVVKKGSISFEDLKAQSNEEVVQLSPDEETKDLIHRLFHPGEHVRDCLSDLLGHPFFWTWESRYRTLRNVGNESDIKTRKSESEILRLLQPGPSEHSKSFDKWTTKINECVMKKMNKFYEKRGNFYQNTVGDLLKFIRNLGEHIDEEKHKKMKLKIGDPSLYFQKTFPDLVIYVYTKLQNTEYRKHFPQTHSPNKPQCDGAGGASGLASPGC
# glycogen phosphorylase b = conditions: read-out: IC50, glycogen phosphorylase b; cited from earlier work
# [3] = tested on: casein kinase IIalpha (CK2α); conditions: cited from earlier work
# porcine RNase L [4] = target: T1, porcine RNase L; test: BODIPY-ATP fluorescence polarization binding/competition assay
# A549 cells = test: Cell survival; type: cell-based, human; conditions: up to 25 μM (SU 3 to 25 μM), over 30 h
# Outline: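 Human A549 cells cultured with test compound across a concentration series. Dye-labelled cells imaged in real time, and percent survival calculated. Mean ± SD of three survival profiles.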
# RNase L [5] = conditions: read-out: IC50, ribonuclease activity of RNase L in vitro; cited from earlier work
# RNase L [6] = conditions: cited from earlier work
compound,measurement,setting,value
"Nc1ccc2ccc3c(N)ccc4ccc1c2c43 [1,6-diaminopyrene]",Effect on RNase L ribonuclease activity,porcine RNase L [1]; Fig. 2,ineffective at complete inhibition
same,Effect on IRE1 ribonuclease activity,murine IRE1; Fig. 2,ineffective at complete inhibition
Nc1ncnc2c1ncn2[C@@H]1O[C@H](COP(=O)(O)OP(=O)(O)OP(=O)(O)O)[C@@H](O)[C@H]1O [ATP],Thermal stabilization of purified RNase L by ligand on its own,porcine RNase L H680N,pronounced stabilization
same,ΔTm of RNase L,"porcine RNase L H680N; named ligand(s) vs RNase L alone, SI Fig. S7, listed as ATP/MgCl2",6 ± 0.2 °C
"O=c1oc2c(O)c(O)cc3c(=O)oc4c(O)c(O)cc1c4c23 [EA, ellagic acid]",IC50,"porcine RNase L [1]; IC50, RNase L ribonuclease activity, 10-point dose–response, commercially sourced fresh powder, Fig. 1C, mean ± SEM of four curves",73.5 ± 0.2 nM
same,IC50,Human CK2a,419 nM
same,Decrease in potency in cells relative to in vitro against porcine RNase L,[2]; A549 and L929 cell lines,"~1,000 fold"
same,pIC-induced RNA cleavage pattern,"[2]; A549 cells, 3 h preincubation, 12 ng/mL pIC for 2 h",progressively reduced in a concentration-dependent manner
same,IC50,glycogen phosphorylase b,3200 nM
same,Potency of casein kinase II inhibition,[3],20 nM
same,IC50,"[3]; read-out: IC50, casein kinase IIalpha (CK2α)",40 nM
same,Competitive displacement of BODIPY-ATP from RNase L,porcine RNase L [4],neither EA nor VAL could competitively displace
same,IC50,murine IRE1,270.6 ± 0.1 nM
same,Cytotoxicity,A549 cells,not cytotoxic
CCN(CC)CCNC(=O)c1c(C)[nH]c(/C=C2\C(=O)Nc3ccc(F)cc32)c1C [sunitinib],IC50,RNase L [5],1400 nM
same,Concentration required for the repression of RNase L cleavage activity,RNase L [6]; in cells,~5 µM
same,IC50,"RNase L [6]; read-out: IC50, antiviral function of RNase L in cells",1000 nM
same,Cytotoxicity,A549 cells,considerable cytotoxicity
